Publication PMC10077533 (ACS Omega, 2023)

How the values were obtained:
[1] = test system: MDA-MB-468 breast cancer cells; assay: γ-H2AX staining, detection of DNA damage; format: cell-based, human; details: MDA-MB-468, 50 μM
Summary of the method: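 MDA-MB-468 cells treated with test compound, then immunocytochemically stained for γ-H2AX, with untreated cells as control. DNA damage imaged as red fluorescence, and red fluorescence intensity quantified.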

[2] = test system: calf-thymus DNA (ct-DNA); details: classical DNA intercalator, comparison value; cited from earlier work
[3] = test system: ct-DNA; details: obtained from the literature; cited from earlier work
[4] = test system: MDA-MB-468 breast cancer cells; assay: JC-1 staining, mitochondrial membrane potential by flow cytometry; format: cell-based, human; details: MDA-MB-468, positive control, 5μM CCCP

## N.N.[Cl][Pt][Cl] [cisplatin]
[1]
  γH2AX (phosphorylated histone) staining: DNA damage

## CC[n+]1c(-c2ccccc2)c2cc(N)ccc2c2ccc(N)cc21 [EtBr, ethidium bromide]
[2]
  Kb value of EtBr (KEtBr): 7 × 10^5 M^–1
[3]
  KEtBr, EtBr binding constant: 1.0 × 10^7 M^–1

## N#CC(C#N)=NNc1cccc(Cl)c1 [CCCP, carbonyl cyanide m-chlorophenylhydrazone]
[4]
  cells with damaged mitochondria (JC-1 monomers): 76.98%
  cells with healthy mitochondria (red + green fluorescing JC-1 aggregates): 22.08%
